Data: ChEMBL document CHEMBL1255303, “In vitro and in vivo antifungal activities of T-2307, a novel arylamidine” (2008)
In brackets after ≈: the same amount, converted by molar mass. Activity calls are given as the source filed them. No cut-off for these calls is given here.

Columns and labels:
Aspergillus fumigatus [1] = assay: Antifungal activity against Aspergillus fumigatus ATCC 16424 after 48 hrs by broth microdilution method; assay type: functional; conditions: ATCC 16424, 48 h
Summary of the method: (§1)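 CLSI M27-A2 (yeasts) or M38-A (A. fumigatus) broth microdilution in RPMI 1640 buffered to pH 7.0 with 0.165 M MOPS. Final inocula were 0.65–2.5 × 10^3 CFU/ml for yeasts and 0.87–3.8 × 10^4 CFU/ml for filamentous fungi. Incubation was at 35°C for about 48 h (72 h for C. neoformans). MIC was the lowest concentration giving a prominent (~50%) turbidity drop versus growth control; amphotericin B required complete inhibition.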

Aspergillus nidulans = assay: Antifungal activity against Aspergillus nidulans NBRC 33017 after 48 hrs by broth microdilution method; assay type: functional; conditions: NBRC 33017, 48 h
Summary of the method: (§2)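 CLSI M27-A2 (yeasts) / M38-A (moulds) broth microdilution in RPMI 1640 buffered to pH 7.0 with 0.165 M MOPS. Malassezia furfur got the same medium supplemented with glucose, bile salts, glycerol, glycerol monostearate and Tween 20. Final inoculum 0.65 × 10^3–2.5 × 10^3 CFU/ml for yeasts and 0.87 × 10^4–3.8 × 10^4 CFU/ml for filamentous fungi. Incubation at 35°C except M. racemosus and F. solani, which were held at 30°C.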

Candida albicans [2] = assay: Antifungal activity against Candida albicans ATCC 64124 after 47 hrs by broth microdilution method; assay type: functional; conditions: ATCC 64124, 47 h
Summary of the method: (§3)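 Fluconazole-resistant or susceptible-dose-dependent ATCC C. albicans strains were tested by CLSI M27-A2 broth microdilution in RPMI 1640–0.165 M MOPS, pH 7.0, with a final inoculum of 1.1–1.5 × 10^3 CFU/ml at 35°C for about 47 h. MIC was the lowest concentration with a prominent (~50%) turbidity decrease relative to growth control; amphotericin B was read at complete inhibition.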

Aspergillus flavus = assay: Antifungal activity against Aspergillus flavus NBRC 6343 after 48 hrs by broth microdilution method; assay type: functional; conditions: NBRC 6343, 48 h; summary of the method: as §2
Scedosporium boydii = assay: Antifungal activity against Pseudallescheria boydii NBRC 32229 after 72 hrs by broth microdilution method; assay type: functional; conditions: NBRC 32229, 72 h; summary of the method: as §2
Candida parapsilosis [3] = assay: Antifungal activity against Candida parapsilosis NBRC 10219 after 48 hrs by broth microdilution method; assay type: functional; conditions: Lodderomyces parapsilosis, NBRC 10219, 48 h; summary of the method: as §1
Aspergillus fumigatus [4] = assay: Antifungal activity against Aspergillus fumigatus clinical isolates after 48 hrs by broth microdilution method; assay type: functional
Summary of the method: (§4)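 Clinical isolates from Japanese hospitals or culture collections were tested by broth microdilution in RPMI 1640-MOPS. Inoculum was 0.57 × 10^3–2.5 × 10^3 CFU/ml for yeasts and 0.4 × 10^4–3.3 × 10^4 CFU/ml for filamentous fungi. Incubation was at 35°C for about 48 h, or 72 h where footnoted. Results were summarised as MIC range, MIC50 and MIC90.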

Nakaseomyces glabratus = assay: Antifungal activity against Candida glabrata ATCC 90030 after 48 hrs by broth microdilution method; assay type: functional; conditions: ATCC 90030, 48 h; summary of the method: as §2
Aspergillus terreus = assay: Antifungal activity against Aspergillus terreus NBRC 33026 after 48 hrs by broth microdilution method; assay type: functional; conditions: NBRC 33026, 48 h; summary of the method: as §2
Cryptococcus neoformans [5] = assay: Antifungal activity against Cryptococcus neoformans TIMM 0354 after 72 hrs by broth microdilution method; assay type: functional; conditions: TIMM 0354, 72 h; summary of the method: as §1
Candida albicans [6] = assay: Antifungal activity against Candida albicans ATCC MYA-574 after 47 hrs by broth microdilution method; assay type: functional; conditions: ATCC MYA-574, 47 h
Summary of the method: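 Fluconazole-resistant or susceptible-dose-dependent C. albicans ATCC strains were tested by broth microdilution in RPMI 1640-MOPS. Inoculum was 1.1 × 10^3–1.5 × 10^3 CFU/ml, with incubation at 35°C for about 47 h. Yeast MIC was read as about 50% turbidity decrease relative to growth control, except amphotericin B, read at complete inhibition.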

Saccharomyces cerevisiae = assay: Antifungal activity against Saccharomyces cerevisiae ATCC 24657 after 48 hrs by broth microdilution method; assay type: functional; conditions: ATCC 24657, 48 h; summary of the method: as §2
Cryptococcus neoformans [7] = assay: Antifungal activity against Cryptococcus neoformans ATCC 90113 after 72 hrs by broth microdilution method; assay type: functional; conditions: ATCC 90113, 72 h; summary of the method: as §2
Lichtheimia corymbifera = assay: Antifungal activity against Absidia corymbifera NBRC 4009 after 24 hrs by broth microdilution method; assay type: functional; conditions: NBRC 4009, 24 h; summary of the method: as §2
Candida albicans [8] = assay: Antifungal activity against Candida albicans ATCC MYA-573 after 47 hrs by broth microdilution method; assay type: functional; conditions: ATCC MYA-573, 47 h; summary of the method: as §3
Candida albicans [9] = assay: Antifungal activity against Candida albicans ATCC 10261 after 48 hrs by broth microdilution method; assay type: functional; conditions: ATCC 10261, 48 h; summary of the method: as §2
Candida albicans [10] = assay: Antifungal activity against Candida albicans clinical isolates after 48 hrs by broth microdilution method; assay type: functional; summary of the method: as §4
Candida tropicalis = assay: Antifungal activity against Candida tropicalis IFO 1400 after 48 hrs by broth microdilution method; assay type: functional; conditions: IFO 1400, 48 h; summary of the method: as §2
Candida parapsilosis [11] = assay: Antifungal activity against Candida parapsilosis clinical isolates after 48 hrs by broth microdilution method; assay type: functional; conditions: Lodderomyces parapsilosis
Summary of the method: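 Japanese hospital Candida isolates were tested by CLSI M27-A2 broth microdilution in RPMI 1640–MOPS, pH 7.0, with inocula of 0.57–2.5 × 10^3 CFU/ml at 35°C for about 48 h. Inocula came from 24-h potato dextrose agar cultures. MIC was the lowest concentration with about 50% turbidity reduction versus growth control (complete inhibition for amphotericin B). Range, MIC50 and MIC90 were reported.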

Candida albicans [12] = assay: Antifungal activity against Candida albicans ATCC 90028 after 48 hrs by broth microdilution method; assay type: functional; conditions: ATCC 90028, 48 h; summary of the method: as §2
Aspergillus fumigatus [13] = assay: Antifungal activity against Aspergillus fumigatus IFM 46895 infected ICR mouse assessed as delay in mortality of mouse at 1 mg/kg after 6 days; assay type: functional, organism-based; design: dose 1 mg/kg
Summary of the method: (§5)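 Male ICR mice, 4 weeks old and SPF, were made neutropenic with intraperitoneal cyclophosphamide. The schedule was 200 mg/kg on day −3 (day −4 for Cryptococcus) plus 100 mg/kg on day +1. Infection was by tail-vein injection of 0.2 ml suspension: C. albicans 3.0 × 10^4, C. neoformans 9.1 × 10^4, A. fumigatus conidia 8.4 × 10^4 CFU/mouse. Drugs were given subcutaneously once daily for 7 days from 2 h post-infection; controls received saline. Groups had 8–10 mice.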

Aspergillus fumigatus [14] = assay: Antifungal activity against Aspergillus fumigatus IFM 46895 infected ICR mouse after 6 days; assay type: functional; conditions: IFM 46895, 144 h; summary of the method: as §5
Candida albicans [15] = assay: Antifungal activity against Candida albicans TIMM 1623 infected ICR mouse after 6 days; assay type: functional; conditions: TIMM 1623, 144 h; summary of the method: as §5

SMILES | MFC (Aspergillus fumigatus [1]) [µg/mL] | MIC (Aspergillus fumigatus [1]) [µg/mL] | MFC (Aspergillus nidulans) [µg/mL] | MIC (Aspergillus nidulans) [µg/mL] | MIC (Candida albicans [2]) [µg/mL] | MFC (Aspergillus flavus) [µg/mL] | MIC (Aspergillus flavus) [µg/mL] | MFC (Scedosporium boydii) [µg/mL] | MIC (Scedosporium boydii) [µg/mL] | MFC (Candida parapsilosis [3]) [µg/mL] | MIC (Candida parapsilosis [3]) [µg/mL] | MIC50 (Aspergillus fumigatus [4]) [µg/mL] | MIC90 (Aspergillus fumigatus [4]) [µg/mL] | MFC (Nakaseomyces glabratus) [µg/mL] | MIC (Nakaseomyces glabratus) [µg/mL] | MFC (Aspergillus terreus) [µg/mL] | MIC (Aspergillus terreus) [µg/mL] | MFC (Cryptococcus neoformans [5]) [µg/mL] | MIC (Cryptococcus neoformans [5]) [µg/mL] | MIC (Candida albicans [6]) [µg/mL] | further results
C[C@@H](c1ncncc1F)[C@](O)(Cn1cncn1)c1ccc(F)cc1F [VORICONAZOLE] | 32 (≈ 91.6 µM) | 0.25 (≈ 0.716 µM) | 0.25 (≈ 0.716 µM) | 0.125 (≈ 0.358 µM) | 16 (≈ 45.8 µM) | 1 (≈ 2.86 µM) | 0.5 (≈ 1.43 µM) | > 64 | 1 (≈ 2.86 µM) | > 64 | 0.0313 (≈ 0.0896 µM) | 1 (≈ 2.86 µM) | 1 (≈ 2.86 µM) | > 64 | 0.25 (≈ 0.716 µM) | 32 (≈ 91.6 µM) | 0.5 (≈ 1.43 µM) | > 64 | 0.0313 (≈ 0.0896 µM) | 0.25 (≈ 0.716 µM) | MFC (Saccharomyces cerevisiae): > 64 µg/mL; MIC (Saccharomyces cerevisiae): 0.125 µg/mL (≈ 0.358 µM); MFC (Cryptococcus neoformans [7]): > 64 µg/mL; MIC (Cryptococcus neoformans [7]): 0.0625 µg/mL (≈ 0.179 µM); MFC (Lichtheimia corymbifera): > 64 µg/mL; MIC (Lichtheimia corymbifera): 32 µg/mL (≈ 91.6 µM); MIC (Candida albicans [8]): 0.25 µg/mL (≈ 0.716 µM); MFC (Candida albicans [9]): > 64 µg/mL; MIC (Candida albicans [9]): 0.0039 µg/mL (≈ 0.0112 µM); MIC (Candida albicans [10]): 3.9 ng/mL (≈ 0.0112 µM); MIC50 (Candida albicans [10]): 0.0039 µg/mL (≈ 0.0112 µM); MIC90 (Candida albicans [10]): 0.0078 µg/mL (≈ 0.0223 µM); MFC (Candida tropicalis): > 64 µg/mL; MIC (Candida tropicalis): 0.0625 µg/mL (≈ 0.179 µM); MIC50 (Candida parapsilosis [11]): 0.0156 µg/mL (≈ 0.0447 µM); MIC90 (Candida parapsilosis [11]): 0.0313 µg/mL (≈ 0.0896 µM); MFC (Candida albicans [12]): > 64 µg/mL; MIC (Candida albicans [12]): 0.0039 µg/mL (≈ 0.0112 µM)
C[C@@H]1[C@H](O)[C@@H](C)/C=C/C=C/C=C/C=C/C=C/C=C/C=C/[C@H](O[C@@H]2O[C@H](C)[C@@H](O)[C@H](N)[C@@H]2O)C[C@@H]2O[C@](O)(C[C@@H](O)C[C@@H](O)[C@H](O)CC[C@@H](O)C[C@@H](O)CC(=O)O[C@H]1C)C[C@H](O)[C@H]2C(=O)O [AMPHOTERICIN B] | 2 (≈ 2.16 µM) | 1 (≈ 1.08 µM) | 2 (≈ 2.16 µM) | 2 (≈ 2.16 µM) | 2 (≈ 2.16 µM) | 2 (≈ 2.16 µM) | 2 (≈ 2.16 µM) | > 64 | > 64 | 1 (≈ 1.08 µM) | 1 (≈ 1.08 µM) | 2 (≈ 2.16 µM) | 2 (≈ 2.16 µM) | 1 (≈ 1.08 µM) | 1 (≈ 1.08 µM) | > 64 | 2 (≈ 2.16 µM) | 1 (≈ 1.08 µM) | 1 (≈ 1.08 µM) | 1 (≈ 1.08 µM) | Activity (Aspergillus fumigatus [13]): Active; MFC (Saccharomyces cerevisiae): 2 µg/mL (≈ 2.16 µM); MIC (Saccharomyces cerevisiae): 1 µg/mL (≈ 1.08 µM); MFC (Cryptococcus neoformans [7]): 2 µg/mL (≈ 2.16 µM); MIC (Cryptococcus neoformans [7]): 2 µg/mL (≈ 2.16 µM); MFC (Lichtheimia corymbifera): > 64 µg/mL; MIC (Lichtheimia corymbifera): 2 µg/mL (≈ 2.16 µM); ED50 (Aspergillus fumigatus [14]): 0.289 mg/kg; MIC (Candida albicans [8]): 2 µg/mL (≈ 2.16 µM); MFC (Candida albicans [9]): 2 µg/mL (≈ 2.16 µM); MIC (Candida albicans [9]): 1 µg/mL (≈ 1.08 µM); MIC50 (Candida albicans [10]): 2 µg/mL (≈ 2.16 µM); MIC90 (Candida albicans [10]): 2 µg/mL (≈ 2.16 µM); MFC (Candida tropicalis): 1 µg/mL (≈ 1.08 µM); MIC (Candida tropicalis): 1 µg/mL (≈ 1.08 µM); MIC50 (Candida parapsilosis [11]): 2 µg/mL (≈ 2.16 µM); MIC90 (Candida parapsilosis [11]): 2 µg/mL (≈ 2.16 µM); MFC (Candida albicans [12]): 1 µg/mL (≈ 1.08 µM); MIC (Candida albicans [12]): 1 µg/mL (≈ 1.08 µM); ED50 (Candida albicans [15]): 0.0466 mg/kg
